Measured values published in ChEMBL document CHEMBL4145451, “1,3,5-triazaspiro[5.5]undeca-2,4-dienes as selective Mycobacterium tuberculosis dihydrofolate reductase inhibitors with potent whole cell activity” (Eur J Med Chem, 2018).
Converted amounts (≈) assume the structure as drawn.

Assays:
Dihydrofolate reductase [1] = molecular target: T1, Dihydrofolate reductase (Mycobacterium tuberculosis, UniProt P9WNX1); experiment: Inhibition of Mycobacterium tuberculosis H37Rv DHFR assessed as reduction in consumption of NADPH using DHF as substrate incubated for 3 mins measured for 2 mins by spectrophotometric method
T1 sequence (P9WNX1 whole entry): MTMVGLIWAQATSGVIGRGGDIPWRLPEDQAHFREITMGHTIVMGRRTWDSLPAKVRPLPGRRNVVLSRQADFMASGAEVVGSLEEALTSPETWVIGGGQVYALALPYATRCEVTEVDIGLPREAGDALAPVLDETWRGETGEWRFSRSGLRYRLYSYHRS

Dihydrofolate reductase [2] = molecular target: T2, Dihydrofolate reductase (Homo sapiens, UniProt P00374); experiment: Inhibition of human DHFR assessed as reduction in consumption of NADPH using DHF as substrate incubated for 3 mins measured for 2 mins by spectrophotometric method
T2 sequence (P00374 whole entry): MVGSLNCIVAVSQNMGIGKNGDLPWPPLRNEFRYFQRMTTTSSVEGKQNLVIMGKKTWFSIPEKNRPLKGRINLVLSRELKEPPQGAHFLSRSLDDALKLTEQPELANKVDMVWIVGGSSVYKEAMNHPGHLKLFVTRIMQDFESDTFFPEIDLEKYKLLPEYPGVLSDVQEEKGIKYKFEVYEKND

[3] = Cytotoxicity against African green monkey Vero cells by MTT assay; type: cell-based; conditions: chlorocebus sabaeus
[4] = test system: Mycobacterium tuberculosis; experiment: Antimycobacterial activity against Mycobacterium tuberculosis H37Rv by resazurin dye based two-fold dilution assay; type: functional
A549 = experiment: Cytotoxicity against human A549 cells; type: cell-based
Dihydrofolate reductase [5] = molecular target: T2, Dihydrofolate reductase; experiment: Inhibition of human DHFR
[6] = Intrinsic clearance in male rat liver microsomes at 3 uM preincubated for 5 mins followed by NADPH addition measured up to 45 mins by LC-MS/MS analysis; type: ADME, microsome; conditions: read-out: CLH
Summary of the method: (§1)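 Compound (final 3 µM) was incubated with male or female rat liver microsomes (0.3 mg protein/mL) in 0.1 M phosphate pH 7.4. After a 5 min pre-incubation at 37 °C, NADPH (final 1 mM) was added to start the reaction. Samples were taken at 0, 5, 10, 15, 30 and 45 min and the remaining compound was quantified by LC-MS.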

Dihydrofolate reductase [7] = molecular target: T1, Dihydrofolate reductase; experiment: Inhibition of Mycobacterium tuberculosis His-tagged DHFR assessed as reduction in consumption of NADPH using DHF as substrate measured every 30 secs over 6 mins by spectrophotometric method
[8] = Selectivity index, ratio of CC50 for cytotoxicity against human HepG2 cells to MIC90 for antimycobacterial activity against Mycobacterium tuberculosis H37Rv; type: toxicity, cell-based; conditions: HepG2 cells versus Mycobacterium tuberculosis H37Rv, read-out: Selectivity Index
Summary of the method: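 H37Rv grown to mid-log (OD600 0.4–0.6), 5 × 10^5 CFU/mL, in supplemented 7H9 with 2-fold compound dilutions (DMSO), 10 days at 37 °C shaken. MIC90 is the lowest concentration giving 90% inhibition by OD600. HepG2 cells in DMEM/10% FBS are exposed to 2-fold dilutions, and CC50 (50% viability loss) is read by MTS absorbance at 490 nm. SI = CC50/MIC90. Means of 3 independent experiments.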

[9] = Cytotoxicity against human HepG2 cells assessed as reduction in cell viability by MTS assay; type: cell-based
Summary of the method: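 HepG2 cells were grown in DMEM with 10% heat-inactivated FBS at 37 °C and 5% CO2, then exposed to 2-fold serially diluted compound. Viability was read by MTS absorbance at 490 nm. CC50 is the concentration giving a 50% viability drop, taken from the absorbance-versus-concentration plot. Triton X-100 was the positive control. Means of 3 independent experiments.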

[10] = Hemolytic activity in human RBC after 24 hrs; type: ADME, cell-based, Erythrocyte; conditions: red blood cells (erythrocytes), read-out: LC50
Summary of the method: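 Red blood cells were PBS-washed and resuspended at 10^6/mL, then incubated 24 h with compound. After centrifugation at 1000 g for 10 min, supernatant absorbance was read at 540 nm. PBS served as the negative control and 0.1% Triton X-100 as the positive control. Reported as LC50.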

Dihydrofolate reductase [11] = molecular target: T2, Dihydrofolate reductase; experiment: Inhibition of recombinant human DHFR assessed as reduction in consumption of NADPH using DHF as substrate measured every 30 secs over 6 mins by spectrophotometric method
[12] = Intrinsic clearance in female rat liver microsomes at 3 uM preincubated for 5 mins followed by NADPH addition measured up to 45 mins by LC-MS/MS analysis; type: ADME, microsome; conditions: read-out: CLH; summary of the method: as §1
[13] = Selectivity index, ratio of IC50 for inhibition of recombinant human DHFR to IC50 for inhibition of Mycobacterium tuberculosis His-tagged DHFR
Summary of the method: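 Spectrophotometric DHFR assay at room temperature in 0.15 M potassium phosphate, pH 7, with 50 µM DHF, 60 µM NADPH and 1.5 × 10^-3 units recombinant human DHFR or 0.3 ng/mL recombinant Mtb DHFR, plus serial inhibitor concentrations in DMSO. NADPH use is followed at 340 nm every 30 s for 6 min. Slope versus uninhibited gives % inhibition, and IC50 comes from log-dose curves. SI = human IC50 / Mtb IC50.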

[14] = Aqueous solubility of compound in pH 7.4 solution after 90 mins by UV method; type: physicochemical; conditions: aqueous solution pH 7.4, pH 7.4
Summary of the method: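 Compound was diluted from a 10 mM DMSO stock to final 3.13–100 µM in 45 mM ethanolamine/potassium dihydrogen phosphate/potassium acetate buffer, pH 7.4. After 90 min at room temperature the solution was filtered and diluted with acetonitrile and buffer. Absorbance was read at 330 nm.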

[15] = Half life in male rat liver microsomes at 3 uM preincubated for 5 mins followed by NADPH addition measured up to 45 mins by LC-MS/MS analysis; type: ADME, microsome; summary of the method: as §1
[16] = test system: Mycobacterium tuberculosis; experiment: Antimycobacterial activity against Mycobacterium tuberculosis H37Rv after 10 days by broth dilution method; type: functional; conditions: 240 h
Summary of the method: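 Broth microdilution. Mid-log cultures (OD600 0.4–0.6) were diluted and added to 2-fold serial compound dilutions in DMSO, giving a final 5 × 10^5 CFU/mL in 7H9-albumin-dextrose-catalase-glycerol-Tween 80. Plates were sealed and incubated at 37 °C for 10 days with shaking at 80 rpm. OD600 was read; MIC50 and MIC90 are the lowest concentrations giving 50% and 90% growth inhibition. Rifampicin and DMSO served as controls. Means of 3 independent experiments.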

[17] = Half life in female rat liver microsomes at 3 uM preincubated for 5 mins followed by NADPH addition measured up to 45 mins by LC-MS/MS analysis; type: ADME, microsome; summary of the method: as §1
Dihydrofolate reductase [18] = molecular target: T1, Dihydrofolate reductase; experiment: Inhibition of Mycobacterium tuberculosis H37Rv DHFR expressed in Escherichia coli assessed as reduction in consumption of NADPH using DHF as substrate by fluorescence method
Dihydrofolate reductase [19] = molecular target: T2, Dihydrofolate reductase; experiment: Inhibition of human DHFR assessed as reduction in consumption of NADPH using DHF as substrate by fluorescence method
[20] = test system: Mycobacterium tuberculosis; experiment: Antimycobacterial activity against Mycobacterium tuberculosis H37Rv infected in human THP1 cells after 5 days by Steady-Glo luminescence assay; type: functional; conditions: 120 h
[21] = test system: Mycobacterium tuberculosis; experiment: Antimycobacterial activity against GFP-fused Mycobacterium tuberculosis H37Rv after 7 days BacTiter-Glo assay; type: functional; conditions: 168 h
Dihydrofolate reductase [22] = molecular target: T1, Dihydrofolate reductase; experiment: Inhibition of Mycobacterium tuberculosis H37Rv DHFR expressed in Escherichia coli BL21(DE3) assessed as reduction in consumption of NADPH using DHF as substrate preincubated for 1 min followed by DHF addition and measured for 2 mins by spectrophotometric method

Nc1nc(N)nc(-c2ccc(OCc3ccc(Cl)cc3)cc2)n1
IC50 (Dihydrofolate reductase [1]): 5.17 µM | IC50 (Dihydrofolate reductase [2]): 83.3 µM | CC50 [3]: 333 µM | MIC [4]: 1.76 µM (≈ 0.577 µg/mL)

NC1=NC2(CCCCC2)N(Cc2ccc(Cl)cc2)C(N)=N1
IC50 (A549): > 100 µM | IC50 (Dihydrofolate reductase [5]): > 100 µM

Cl.NC1=NC2(CCCCC2)N(c2ccc(OCc3cn(CCCOc4ccc5ccc(=O)oc5c4)nn3)cc2)C(N)=N1
microsomal CLint at 3 µM [6]: 27.8 µL/min/mg | IC50 (Dihydrofolate reductase [7]): 1.34 µM | selectivity ratio [8]: > 4000 | CC50 [9]: > 100 µM | HC50 at 24 h [10]: > 100 µM | IC50 (Dihydrofolate reductase [11]): 12 µM | microsomal CLint at 3 µM [12]: 8.6 µL/min/mg | Ratio IC50 [13]: 8.95 | solubility at 1.5 h [14]: > 100 µM | half-life at 3 µM [15]: 1.39 h | MIC50 [16]: 0.01 µM | MIC90 [16]: 0.025 µM | half-life at 3 µM [17]: 4.51 h

Cl.NC1=NC2(CCCCC2)N(c2ccc(OCc3cn(CCCc4ccccc4)nn3)cc2)C(N)=N1
IC50 (Dihydrofolate reductase [7]): 5.82 µM | IC50 (Dihydrofolate reductase [11]): 3.67 µM | Ratio IC50 [13]: 0.63

Nc1nc(N)nc(-c2ccc(OCc3cccc(Cl)c3)cc2)n1
IC50 (Dihydrofolate reductase [1]): 5.62 µM | IC50 (Dihydrofolate reductase [2]): 72.5 µM | CC50 [3]: 387 µM | MIC [4]: 1.57 µM (≈ 0.515 µg/mL)

N#Cc1ccc(Cn2ccc3c4c(N)nc(N)nc4ccc32)cc1
IC50 (Dihydrofolate reductase [18]): 0.0101 µM | IC50 (Dihydrofolate reductase [19]): 0.0068 µM | MIC90 [20]: 0.5 µM (≈ 0.157 µg/mL)

COC(=O)CC[C@H](NC(=O)c1ccc(N(C)Cc2cnc3nc(N)nc(N)c3n2)cc1)C(=O)OC
MIC90 [21]: 0.2 to 0.4 µM (≈ 0.0965 to 0.193 µg/mL) | IC50 (Dihydrofolate reductase [22]): 0.05 µM

Cl.NC1=NC2(CCCCC2)N(c2ccc(OCc3cn(CCCCOc4ccc5ccc(=O)oc5c4)nn3)cc2)C(N)=N1
microsomal CLint at 3 µM [6]: 39.2 µL/min/mg | IC50 (Dihydrofolate reductase [7]): 0.82 µM | selectivity ratio [8]: > 4000 | CC50 [9]: > 100 µM | HC50 at 24 h [10]: > 100 µM | IC50 (Dihydrofolate reductase [11]): 15.3 µM | microsomal CLint at 3 µM [12]: 20.4 µL/min/mg | Ratio IC50 [13]: 18.7 | solubility at 1.5 h [14]: 95.8 µM | half-life at 3 µM [15]: 0.983 h | MIC50 [16]: 0.01 µM | MIC90 [16]: 0.025 µM | half-life at 3 µM [17]: 1.89 h

Cc1c(Cc2ccccc2Br)cnc2nc(N)nc(N)c12
IC50 (Dihydrofolate reductase [18]): 0.0082 µM | IC50 (Dihydrofolate reductase [19]): 0.0076 µM | MIC90 [20]: 1.3 µM (≈ 0.447 µg/mL)

CCOC(=O)CC[C@H](NC(=O)c1ccc(N(C)Cc2cnc3nc(N)nc(N)c3n2)cc1)C(=O)OCC
MIC90 [21]: 0.6 µM (≈ 0.306 µg/mL) | IC50 (Dihydrofolate reductase [22]): 0.03 µM

COc1ccc(-c2nc3c(N)nc(N)nc3nc2C(C)C)cc1
IC50 (Dihydrofolate reductase [18]): 0.0545 µM | IC50 (Dihydrofolate reductase [19]): 0.382 µM | MIC90 [20]: 2.9 µM (≈ 0.9 µg/mL)

Cl.NC1=NC2(CCCCC2)N(Cc2cn(CCCCCOc3ccc4oc(=O)ccc4c3)nn2)C(N)=N1
IC50 (Dihydrofolate reductase [7]): > 100 µM
